Experimental data as given in PubChem BioAssay.
Calls of active or inactive are those of the source.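 The calls were made as follows, unless noted: active = inhibition at or above 50% at 10 µM; inactive = inhibition below 50%.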

How the values were obtained:
[1] = inhibitors of TNFa-induced NFkB p65 translocation, primary screen, imaging, HUVEC, MLSMR starter and 10KST1 sets (AID 438;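 active = inhibition above 20% together with a positive visual image hit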;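 also: compound added about 3h40 before a 20 min TNFalpha stimulation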;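 as to inhibition: signal is the nuclear over cytoplasmic p65 intensity ratio per well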); conditions: HUVEC TNFa-induced p65 nuclear translocation; cell count: measured here: nuclei count (cytotoxicity indicator), at 2.08 µM; inhibition: at 2 µM, stronger effect = higher value, 0% TNFa-plus-vehicle, 100% no-TNFa wells
[2] = inhibitors of mutant huntingtin aggregation, primary screen, imaging, exon1htt(103Q)mCFP cells, high-content imaging (AID 483;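 active = visual image review flags a hit and inhibition of aggregation exceeds 20%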;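 also: compound exposure lasted 3 days before fixation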;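 as to nuclei count: percent of the per-plate median nuclei count of sample wells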); conditions: exon1htt(103Q)mCFP cell line, aggregate imaging, at 2 µM; inhibition of aggregation: stronger effect = higher value; nuclei count: measured here: cell count, toxicity
[3] = inhibitors of E-selectin induction by TNFa, primary screen, imaging, HUVEC, immunofluorescence, MLSMR starter and 10KST1 sets (AID 487;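 active = visually confirmed hit in the image check and inhibition above 20%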;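 as to inhibition: signal is fraction of cell area covered by stained E-selectin grains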;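 as to nuclei count: 100% = median nuclei count of all wells on the same plate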); conditions: HUVEC TNFalpha-induced E-selectin immunofluorescence imaging, at 2 µM; inhibition: stronger effect = higher value; nuclei count: measured here: cell number, toxicity
[4] = biological target: Voltage-gated potassium channel subunit beta-2 (Rattus norvegicus) (UniProt P62483); assay: KvBeta enzyme negative modulators, primary screen, biochemical, NADPH fluorescence (AID 622;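 active = fluorescence slope higher than the sample average by over 3 SD, cut at about -0.22 in these data, passing the limit was not always enough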;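 also: slope of raw intensity against log time taken from 70 to 1610 s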); conditions: recombinant KvBeta, 4-cyanobenzaldehyde reduction, at 10 µM, stronger effect = higher value
Sequence of Voltage-gated potassium channel subunit beta-2 (Rattus norvegicus) (P62483 whole entry, looked up): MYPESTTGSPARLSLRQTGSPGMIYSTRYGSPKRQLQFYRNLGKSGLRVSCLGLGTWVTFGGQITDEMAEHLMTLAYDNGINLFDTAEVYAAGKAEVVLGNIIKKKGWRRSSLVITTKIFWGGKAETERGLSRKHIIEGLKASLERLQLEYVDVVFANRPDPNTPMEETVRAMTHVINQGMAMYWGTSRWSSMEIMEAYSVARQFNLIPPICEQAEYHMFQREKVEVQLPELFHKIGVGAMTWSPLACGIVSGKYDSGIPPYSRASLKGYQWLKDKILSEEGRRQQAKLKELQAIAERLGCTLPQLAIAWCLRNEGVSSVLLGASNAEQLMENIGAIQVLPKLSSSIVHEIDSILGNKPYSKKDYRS

[5] = biological target: Voltage-gated potassium channel subunit beta-2 (Rattus norvegicus) (UniProt P62483); assay: KvBeta positive modulators, primary screen, biochemical, NADPH fluorescence (AID 623;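 active = NADPH fluorescence slope more negative than the mean of all samples by about 3 SD, 99.7% confidence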;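 also: fluorescence intensity change per second fitted from 20 to 320 s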); conditions: Recombinant KvBeta, NADPH fluorescence decrease slope, 10 min; at 10 µM; stronger effect = lower value
[6] = biological target: Muscarinic acetylcholine receptor M4 (Homo sapiens) (UniProt P08173); assay: compounds altering M4/GIRK thallium flux, either direction, primary screen, M4 allosteric agonist project, cell-based, HEK293 M4/GIRK, BTC-AM (AID 625;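 active = fluorescence slope after compound addition differing from the mean of all tested samples at 99.7% confidence, mostly higher but some lower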;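 also: thallium influx through GIRK channels coupled to M4 in HEK293 cells with BTC-AM dye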); conditions: at 10 µM, actives lie on both sides
Sequence of Muscarinic acetylcholine receptor M4 (Homo sapiens) (P08173 whole entry, looked up): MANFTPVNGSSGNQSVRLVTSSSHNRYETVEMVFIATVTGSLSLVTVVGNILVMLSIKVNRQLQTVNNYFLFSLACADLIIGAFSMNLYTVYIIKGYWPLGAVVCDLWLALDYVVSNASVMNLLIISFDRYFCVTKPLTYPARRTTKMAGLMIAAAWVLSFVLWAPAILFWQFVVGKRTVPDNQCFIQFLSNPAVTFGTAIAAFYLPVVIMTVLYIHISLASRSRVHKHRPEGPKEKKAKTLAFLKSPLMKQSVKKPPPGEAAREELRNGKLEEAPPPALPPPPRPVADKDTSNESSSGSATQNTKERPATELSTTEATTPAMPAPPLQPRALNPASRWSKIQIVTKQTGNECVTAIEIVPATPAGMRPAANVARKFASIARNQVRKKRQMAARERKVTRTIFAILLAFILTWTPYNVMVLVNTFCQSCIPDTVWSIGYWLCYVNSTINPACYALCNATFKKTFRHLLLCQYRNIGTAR
Outline: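 Material – HEK293 cells with M4 receptor and GIRK channels · Buffer or medium – pH 7.3 thallium assay buffer · Doses – one dose, 10 µM final · Timing – cells overnight at 37 °C, BTC-AM loading 1 h, reads 2 min total · Measured by – kinetic fluorescence with BTC-AM dye · Controls – carbachol and DMSO controls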

[7] = inhibitors of Sendai virus-induced IRF3 signaling, primary screen, TLR/RLR signaling modifier project, cell-based, Sendai virus stimulus, luciferase, 10K MLSCN set (AID 602276); conditions: HEK293 RL24 IRF3 luciferase reporter, at 10 µM, stronger effect = higher value;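 also: firefly luciferase from ISG56 promoter only with Renilla not read in this screen; 0% = Sendai virus plus DMSO and 100% = medium plus DMSO without virus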
[8] = inhibitors of poly I:C-induced TLR3 signaling, primary screen, cell-based, poly I:C stimulus, luciferase, 10K MLSCN set (AID 602277;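 active = inhibition of the reporter signal at or above 50%; inactive = inhibition below 50%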); conditions: HEK293-TLR3 RL24 IRF3 luciferase reporter, at 10 µM, stronger effect = higher value

| Structure (SMILES) | cell count [1] | inhibition [1] | inhibition of aggregation [2] | nuclei count [2] | inhibition [3] | nuclei count [3] | fluorescence slope [4] | NADPH fluorescence slope [5] | fluorescence slope [6] | inhibition [7] | inhibition [8] |
| --- | --- | --- | --- | --- | --- | --- | --- | --- | --- | --- | --- |
| CCn1c(SCC(N)=O)nc2c1c(=O)n(C)c(=O)n2C | 226 | 4.9% (inactive) | 20.7% (inactive) | 80.1% | -57.2% (inactive) | 152% | -0.422 (inactive) | 2.5e-05 (inactive) | 0.00578 (inactive) | 17.5% (inactive) | 21.1% (inactive) |
| CSC(=O)CC(=O)NC(=O)c1ccccc1 | 373 | 0% (inactive) | -2.5% (inactive) | 90% | -76.9% (inactive) | 159% | -0.605 (inactive) | 1.1e-06 (inactive) | 0.00374 (inactive) | 7.05% (inactive) | 5.94% (inactive) |
| CCNC(=O)CC(=O)Nc1ccccc1C(=O)O | 725 | -14.7% (inactive) | 11.3% (inactive) | 90.3% | -35.3% (inactive) | 118% | -0.282 (inactive) | -2.6e-05 (inactive) | 0.00586 (inactive) | 17.2% (inactive) | 16.6% (inactive) |
| COc1ccc(-n2ncc3c(NCc4ccc5c(c4)OCO5)ncnc32)cc1 | 360 | -4.3% (inactive) | 9.7% (inactive) | 94.3% | -9.3% (inactive) | 105% | -0.539 (inactive) | -4.4e-05 (inactive) | 0.00526 (inactive) | -4.14% (inactive) | -24.9% (inactive) |
| CC(Oc1ccc2oc(-c3ccccc3)c(C(=O)O)c2c1)C(=O)O (centres undefined) | 371 | 10.6% (inactive) | 9% (inactive) | 104% | 27.6% (inactive) | 89.9% | -0.158 (inactive) | -5.4e-05 (inactive) | 0.00531 (inactive) | 7.55% (inactive) | 16.2% (inactive) |
| C=CCNC(=O)CSc1ccc(Cl)cc1 | 339 | 7.4% (inactive) | -7.8% (inactive) | 96% | -99.8% (inactive) | 101% | -0.448 (inactive) | -0.000358 (inactive) | 0.00478 (inactive) | 5.55% (inactive) | -3.36% (inactive) |
| Cc1ccc(Cn2c(SCC(C)C)nc3c2c(=O)n(C)c(=O)n3C)cc1 | 468 | -1.3% (inactive) | -13.4% (inactive) | 111% | -65.5% (inactive) | 119% | -0.468 (inactive) | -0.000354 (inactive) | 0.00373 (inactive) | 16.7% (inactive) | 14.4% (inactive) |
| COc1ccc(CCNC(=O)c2cc(-c3cc(C)c(C)cc3O)n[nH]2)cc1OC | 434 | 2.8% (inactive) | 8.6% (inactive) | 88.9% | -83.7% (inactive) | 145% | -0.444 (inactive) | -0.000364 (inactive) | 0.00555 (inactive) | 9.16% (inactive) | 9.05% (inactive) |
| COc1ccccc1NC(=O)C(O)C(O)C(=O)Nc1ccccc1OC (centres undefined) | 350 | 8.6% (inactive) | 2.9% (inactive) | 84.5% | -101% (inactive) | 101% | -0.351 (inactive) | -4.1e-05 (inactive) | 0.00694 (inactive) | -7.84% (inactive) | -0.666% (inactive) |
